# pIC50: −log10 of the molar value.
# Key:
# Salmonella typhimurium [1] = experiment: Suppression in H2O2-iduced mutagenesity in Salmonella Typhimurium TA102 assessed as 150 to 100 % suppression of revertant formation by Ames assay; details: Salmonella enterica
# RPMI-8226 = experiment: Cytotoxicity against human RPMI8226 cells after 72 hrs by MTT assay; assay type: functional, cell-based; details: RPMI-8226, 72 h
# Salmonella typhimurium [2] = experiment: Suppression in mutagenesity in Salmonella Typhimurium TA102 assessed as 100 to 50% suppression of revertant formation by Ames assay; details: Salmonella enterica
# Salmonella typhimurium [3] = experiment: Suppression in H2O2-iduced mutagenesity in Salmonella Typhimurium TA102 assessed as 100 to 50 % suppression of revertant formation by Ames assay; details: Salmonella enterica
# [4] = Cytotoxicity against mouse PMF after 72 hrs by MTT assay
# [5] = Cytotoxicity against mouse LMTK cells after 72 hrs by MTT assay; assay type: cell-based; details: L-M(TK-)
# MCF7 = experiment: Cytotoxicity against human MCF7 cells after 72 hrs by MTT assay; assay type: functional, cell-based; details: MCF7, 72 h
# [6] = Growth inhibition of mouse LMTK cells at 173 uM after 72 hrs by MTT assay; assay type: cell-based
# Salmonella typhimurium [7] = experiment: Suppression in mutagenesity in Salmonella Typhimurium TA102 assessed as 100 to 50% suppression of revertant formation at 50 ug/ml by Ames assay
# [8] = Growth inhibition of mouse PMF at 25 ug/ml after 72 hrs by MTT assay; details: mouse PMF cells, read-out: GI
# How it was run: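 PMF cells (about 2000 per well) seeded and held 24 h at 37 °C in IMDM or RPMI 1640 under 5% CO2, then exposed to compound.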
SMILES,pIC50 (Salmonella typhimurium [1]),pIC50 (RPMI-8226),pIC50 (Salmonella typhimurium [2]),pIC50 (Salmonella typhimurium [3]),pIC50 [4],pIC50 [5],pIC50 (MCF7),growth inhibition (GI) [6],Activity (Salmonella typhimurium [7]) [%],"inhibition at 72 h, 25 ug/ml [8] [%]"
CCN(CC)C1=C(F)C(=O)c2c(F)c(F)c(F)c(F)c2C1=O,6.07,5.16,4.73,5.57,4.55,4.20,5.39,,,
O=C1C(F)=C(Nc2ccccc2)C(=O)c2c(F)c(F)c(F)c(F)c21,7.05,5.62,6.23,6.82,5.13,4.93,5.62,,,
CC(C)(C)NC1=C(F)C(=O)c2c(F)c(F)c(F)c(F)c2C1=O,5.85,5.46,4.91,5.16,5.51,5.20,5.60,,,
CCNC1=C(F)C(=O)c2c(F)c(F)c(F)c(F)c2C1=O,7.03,5.62,6.16,6.00,4.51,4.96,5.07,,,
CC1=C(SCCO)C(=O)c2c(F)c(F)c(F)c(F)c2C1=O,,4.83,6.09,6.36,,,3.76,Not Active,,
CC1=C(Nc2ccccc2)C(=O)c2c(F)c(F)c(F)c(F)c2C1=O,6.12,4.65,< 3.83,4.66,,3.98,4.87,,24,45
